Screening data (PubChem BioAssay)
An excerpt weighted towards active compounds, which were near 4.6% of everything screened.
Hck-Nef inh: inhibitors of Nef-activated human Hck kinase, primary screen, biochemical, Z-Lyte FRET, 384-well, Hck-YEEI; Tyrosine-protein kinase HCK (Homo sapiens), P08631; Recombinant Hck-YEEI plus Nef, Z-Lyte FRET kinase assay; inhibition, % at 20 µM; 220,000 tested, 0.68% active; AID 463187, 2010;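 active means Hck-Nef kinase inhibition above about 50%, limit read from the data; inactive means inhibition below that limit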;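 further: 0% = DMSO with Hck plus Nef and 100% = Hck alone without Nef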
Target sequence (P08631 whole entry, looked up): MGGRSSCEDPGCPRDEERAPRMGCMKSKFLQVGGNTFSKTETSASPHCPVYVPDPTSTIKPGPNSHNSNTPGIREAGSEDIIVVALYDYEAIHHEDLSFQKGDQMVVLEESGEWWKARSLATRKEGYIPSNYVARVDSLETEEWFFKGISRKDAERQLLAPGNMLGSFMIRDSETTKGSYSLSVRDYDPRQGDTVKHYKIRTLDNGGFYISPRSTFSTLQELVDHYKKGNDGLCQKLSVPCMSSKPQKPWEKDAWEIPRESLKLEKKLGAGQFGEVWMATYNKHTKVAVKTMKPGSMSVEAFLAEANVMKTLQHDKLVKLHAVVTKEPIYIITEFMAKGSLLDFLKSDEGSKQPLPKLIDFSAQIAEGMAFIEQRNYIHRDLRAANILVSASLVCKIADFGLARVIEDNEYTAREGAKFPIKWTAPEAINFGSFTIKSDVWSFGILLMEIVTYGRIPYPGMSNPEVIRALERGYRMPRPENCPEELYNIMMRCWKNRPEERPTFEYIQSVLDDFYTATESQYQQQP
Arbovirus inh: antivirals against arbovirus infection, primary screen, cell-based, full library, 10K replicate subset; arbovirus infection cell-based antiviral screen; inhibition, % at 10 µM; 200,000 tested, 0.37% active; in the data active means inhibition above about 30%
WT yeast gro inh: growth inhibition of WT strain, primary screen, mitochondrial fusion inhibitor project, WT and mutant strains, chemical genetic; inhibition, % at 10 µM; mitochondrial fusion phenotypic screen; 190,000 tested, 2.1% active; AID 1362, 2008; in the data active means inhibition above about 58%; tested in S. cerevisiae
p47phox inh: p47phox/p22phox peptide binding inhibitors, primary screen, biochemical, uHTS, NADPH oxidase regulatory subunit; Neutrophil cytosol factor 1 (Homo sapiens), P14598; fluorescence polarization, 2 h; inhibition, % at 24.7 µM; 220,000 tested, 0.53% active;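 active means inhibition above about 30%, limit read from the data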;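 further: 0% = p47phox with labelled peptide and 100% = labelled peptide alone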
RAM inhibit: inhibitors of the yeast RAM network, primary screen, dse1pr::URA3 reporter, 5-FOA selection; S. cerevisiae dse1pr::URA3 reporter, 5-FOA growth OD615, 2 d; analog-sensitive cbk1-as2 kinase mutant strain; AID 868, 2007; inhibition, % at 50 µM; 190,000 tested, 1.8% active;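 active means inhibition above a set limit, 3 SD over mean compound inhibition, cut at about 8.4% in these data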;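 further: 0% = DMSO-only wells with no growth and 100% = 10 µM 1-NA-PP1 full growth; inhibition rescues growth on 5-FOA so higher OD means more RAM inhibition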
Biofilm kill mix: clotrimazole potentiators killing C. albicans biofilm, primary screen, 4-compound mixtures. C. albicans biofilm persisters + clotrimazole, fluorescence viability; primary screen in compound mixtures of four per well. inhibition, % at 7.6 µM. 120,000 tested, 0.02% active;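 active means inhibition above 30.3% in the primary screen of four-compound pools, then above 30% when the compound was retested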;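 further: compounds exposed to preformed 24 h biofilms for 48 h; 0% = untreated biofilm control and 100% = clotrimazole plus chlorhexidine kill blank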
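Test system: C. albicans biofilms. Buffer or medium: RPMI/MOPS medium, pH 7.0. Timing: 48 h compound exposure at 37 °C. Technique: Alamar Blue fluorescence. Evaluation: percent inhibition of biofilm viability.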
* marks the source's active call; other numbers are inactive results; · = not tested or not shown.

SMILES	Hck-Nef inh	Arbovirus inh	WT yeast gro inh	p47phox inh	RAM inhibit	Biofilm kill mix
O=C(O)CCCC(=O)NCc1c(Cl)cccc1Sc1ccc(Cl)cc1	-5	·	·	34*	·	-18
CCOc1ccc(N(C(C)C(=O)N/N=C(\C)c2cccc(NC(=O)c3ccccc3)c2)S(C)(=O)=O)cc1 (stereo not given)	0	-14	-5	-15	0	·
CC(C)OC(=O)CC(=O)CSc1nc2c(c(-c3cccs3)c1C#N)CCC2	5	9	11	-62	10*	18
O=C(Nc1ccccc1Cl)c1ccccc1Oc1ccc(C(F)(F)F)cc1[N+](=O)[O-]	-1	-19	83*	7	6	·
COc1ccc(CCNS(=O)(=O)c2ccc(OC)cc2)cc1	0	6	74*	-15	1	·
CCC(=O)Oc1ccc2c(C)cc(=O)oc2c1C(=O)CC	154*	·	·	-2	·	5
N=c1c(C(=O)NCC2CCCO2)cc2c(=O)n3ccccc3nc2n1Cc1cccnc1 (stereo not given)	128*	1	-6	1	3	·
Cc1ccc(-c2nnc(N3CCCCC3)c3ccccc23)cc1S(=O)(=O)N1CCN(C)CC1	0	-1	-6	-11	-1	·
O=C(Nc1nnc(-c2ccc(F)cc2)o1)c1cccc([N+](=O)[O-])c1	-3	-7	76*	-18	1	21
Cc1cc(NC(=O)CSc2nc(-c3ccccc3Cl)nc3c2c(=O)n(C)c(=O)n3C)no1	12	-9	-3	·	6	10
CCOC(=O)c1cc2c(=O)n3ccccc3nc2n(CCCOC)c1=NC(C)=O	173*	-4	2	0	0	·
Cc1c(Cl)cccc1NC(=O)C(=O)NNC(=O)c1ccccc1F	2	-2	19	2	0	10
Cc1ccccc1NC(=S)NCCSc1ccc(Cl)cc1	-21	-15	80*	-2	1	7
COc1cccc(C2=NOC(C(=O)Nc3cccnc3Cl)C2)c1 (stereo not given)	0	-1	5	2	3	11
O=C(Nc1ncc2c(n1)-c1ccccc1OC2)c1ccc(F)cc1	13	5	8	3	1	16
Cc1ccc(NS(=O)(=O)c2cccc(C(=O)OCC(=O)NCc3ccco3)c2)cc1	-10	-5	-1	-18	2	·
Cc1cccc(SC2CCN(Cc3nc(CC4CC4)no3)CC2)c1	-1	3	24	41*	-1	5
CCOC(=O)c1cnc2c(ccc3ccccc32)c1NCCO	7	-16	32	-15	3	18
Cn1c(-c2ccc3c(c2)OCO3)cnc1NCc1cccc(O)c1	22	-9	-13	-5	2	1
CN=C1S/C(=C\c2cc(C)n(-c3ccccc3F)c2C)C(=O)N1C	7	4	73*	-19	0	·
COc1ccc(CN(C(=O)c2ccco2)c2ccc(C)c(C)c2)cc1	18	-10	39	-5	-1	-8
Cc1cc(Nc2ccc(Cl)cc2)nc(NCc2ccccc2)n1	1	-37	97	-44	8.4*	13
CC(C)(C)c1ccc(S(=O)(=O)N2CCC(c3nc4ccc(Cl)cc4[nH]3)CC2)cc1	7	-13	69*	-20	0	18
Cc1cccc(OCCNC(=O)c2cccc(Oc3ccc(C(F)(F)F)cc3[N+](=O)[O-])c2)c1	3	-4	16	-1	9.0*	16
CCC(C)n1c(SCC(=O)/C(C#N)=C(\C)N)nc2ccccc2c1=O (stereo not given)	3	-19	-6	-8	1	14
SMILES	Hck-Nef inh	Arbovirus inh	WT yeast gro inh	p47phox inh	RAM inhibit	Biofilm kill mix
CCOc1ccc(-n2nc3c(=S)[nH]nc(C)c3c2C)cc1	5	-2	-9	-8	4	11
CCOC(=O)c1c(C)[nH]c(C)c1C(=O)COC(=O)c1ccc(S(=O)(=O)N(CC)CC)cc1	2	14	0	-6	8.7*	·
O=S(=O)(Nc1cc(Cl)ccc1N1CCCCC1)c1cccs1	-1	-1	60*	-18	8	·
O=C(Nc1ccccc1C(=O)O)c1ccc2ccccc2n1	0	42*	-7	-4	2	·
O=C(/C(=C/c1ccccc1Cl)c1ccccc1)N1CCOCC1	0	4	19	0	3	17
CC(C)(C)SCCNC(=O)c1ccc(Cl)c([N+](=O)[O-])c1	7	7	81*	-6	-2	7
